Experimental data from ChEMBL document CHEMBL4196175, “First SAR Study for Overriding NRAS Mutant Driven Acute Myeloid Leukemia” (J Med Chem, 2018).
Calls of active or inactive are those of the source. No cut-off for these calls is given here.

Key:
Mus musculus = species: Mus musculus; experiment: Inhibition of ACK1/GCK in mouse BA/F3 cells assessed as reduction in NRAS-G12D mutant-mediated cell proliferation after 72 hrs by celltiter-glo assay; assay type: cell-based
[1] = target: T1, Mitogen-activated protein kinase kinase kinase kinase 2 (Homo sapiens, UniProt Q12851); experiment: Inhibition of GCK (unknown origin) by radiometric biochemical kinase assay
T1 sequence (Q12851 whole entry): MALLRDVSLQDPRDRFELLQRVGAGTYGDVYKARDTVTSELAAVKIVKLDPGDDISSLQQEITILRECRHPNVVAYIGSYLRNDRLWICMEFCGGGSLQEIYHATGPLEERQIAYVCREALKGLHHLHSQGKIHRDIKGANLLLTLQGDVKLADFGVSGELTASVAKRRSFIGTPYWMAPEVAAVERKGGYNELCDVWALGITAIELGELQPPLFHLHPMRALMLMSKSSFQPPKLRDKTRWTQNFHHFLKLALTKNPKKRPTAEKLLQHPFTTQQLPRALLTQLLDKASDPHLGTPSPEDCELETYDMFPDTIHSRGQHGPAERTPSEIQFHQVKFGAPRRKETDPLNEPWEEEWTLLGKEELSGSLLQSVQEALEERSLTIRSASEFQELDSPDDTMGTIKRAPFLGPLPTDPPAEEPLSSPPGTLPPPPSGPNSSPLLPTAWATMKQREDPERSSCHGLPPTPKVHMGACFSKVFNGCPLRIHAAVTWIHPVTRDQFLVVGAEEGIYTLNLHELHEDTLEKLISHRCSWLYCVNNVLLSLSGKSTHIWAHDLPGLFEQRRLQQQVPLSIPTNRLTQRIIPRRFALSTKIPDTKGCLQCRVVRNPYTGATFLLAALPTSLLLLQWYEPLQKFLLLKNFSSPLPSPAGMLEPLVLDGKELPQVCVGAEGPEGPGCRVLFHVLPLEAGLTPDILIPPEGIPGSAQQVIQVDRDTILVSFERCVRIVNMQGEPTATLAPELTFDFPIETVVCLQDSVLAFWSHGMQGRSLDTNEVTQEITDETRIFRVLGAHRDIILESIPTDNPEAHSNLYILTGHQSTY

CYP2C9 = CYP2C9 (Homo sapiens, UniProt P11712); experiment: Inhibition of CYP2C9 (unknown origin) assessed as activity remaining at 10 uM relative to control; assay type: ADME; settings: read-out: Activity
Chain of CYP2C9 (P11712 whole entry): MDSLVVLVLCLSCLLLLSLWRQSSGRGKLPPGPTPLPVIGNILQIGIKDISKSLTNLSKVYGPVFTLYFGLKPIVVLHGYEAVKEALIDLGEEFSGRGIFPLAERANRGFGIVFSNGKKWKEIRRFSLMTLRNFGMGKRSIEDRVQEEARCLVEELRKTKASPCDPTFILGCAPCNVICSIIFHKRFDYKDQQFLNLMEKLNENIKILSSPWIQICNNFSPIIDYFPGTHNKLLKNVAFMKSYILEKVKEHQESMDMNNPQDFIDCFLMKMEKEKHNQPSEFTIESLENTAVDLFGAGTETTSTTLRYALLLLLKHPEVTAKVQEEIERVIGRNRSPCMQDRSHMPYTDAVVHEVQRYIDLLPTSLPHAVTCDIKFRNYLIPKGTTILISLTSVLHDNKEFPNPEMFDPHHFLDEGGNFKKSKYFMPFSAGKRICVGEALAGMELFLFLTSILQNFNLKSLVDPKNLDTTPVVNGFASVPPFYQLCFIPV

Activated CDC42 kinase 1 = Activated CDC42 kinase 1 (Homo sapiens, UniProt Q07912); experiment: Inhibition of ACK1 in human OCI-AML3 cells harboring NRAS Q61L mutant assessed as reduction in P70S6K1 phosphorylation at Thr421/Ser424 at 1 uM after 2 hrs by Western blot analysis; assay type: cell-based
Chain of Activated CDC42 kinase 1 (Q07912 whole entry, looked up): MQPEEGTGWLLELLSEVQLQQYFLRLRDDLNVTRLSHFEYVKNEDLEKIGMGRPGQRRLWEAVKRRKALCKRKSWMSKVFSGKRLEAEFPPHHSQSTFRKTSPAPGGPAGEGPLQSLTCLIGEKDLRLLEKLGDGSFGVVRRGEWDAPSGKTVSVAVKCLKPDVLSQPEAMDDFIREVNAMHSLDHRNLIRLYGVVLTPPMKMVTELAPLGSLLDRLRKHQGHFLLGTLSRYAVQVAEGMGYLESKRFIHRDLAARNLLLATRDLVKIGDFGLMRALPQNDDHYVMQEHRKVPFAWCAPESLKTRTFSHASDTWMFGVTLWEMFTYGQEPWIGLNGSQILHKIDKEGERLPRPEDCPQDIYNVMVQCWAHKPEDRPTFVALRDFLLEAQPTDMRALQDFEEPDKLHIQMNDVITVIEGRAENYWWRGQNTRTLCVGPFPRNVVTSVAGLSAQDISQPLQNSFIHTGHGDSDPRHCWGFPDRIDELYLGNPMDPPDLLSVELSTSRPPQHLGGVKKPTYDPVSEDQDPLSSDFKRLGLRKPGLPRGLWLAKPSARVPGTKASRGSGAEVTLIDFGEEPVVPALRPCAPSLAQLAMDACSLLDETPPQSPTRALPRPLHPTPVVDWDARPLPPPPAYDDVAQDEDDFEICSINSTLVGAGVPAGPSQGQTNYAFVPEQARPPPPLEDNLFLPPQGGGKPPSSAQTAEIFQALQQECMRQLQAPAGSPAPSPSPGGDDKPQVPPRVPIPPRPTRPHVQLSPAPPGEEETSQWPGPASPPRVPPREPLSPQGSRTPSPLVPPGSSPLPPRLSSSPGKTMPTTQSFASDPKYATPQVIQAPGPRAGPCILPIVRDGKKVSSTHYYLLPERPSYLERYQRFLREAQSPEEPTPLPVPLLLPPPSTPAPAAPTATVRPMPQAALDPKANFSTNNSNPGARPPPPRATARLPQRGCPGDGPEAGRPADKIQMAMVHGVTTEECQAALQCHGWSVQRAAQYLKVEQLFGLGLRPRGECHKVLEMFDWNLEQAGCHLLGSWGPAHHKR
Summary of the method: (§1)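 Ba/F3-NRAS-G12D or OCI-AML3 cells exposed 2 h to compounds (1 µM, or a dose series in OCI-AML3); phospho-p70S6K1, phospho-AKT S473, phospho-JNK and phospho-p38 assessed by western blot, actin as loading control.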

[2] = target: Activated CDC42 kinase 1 (Mus musculus) (UniProt O54967); experiment: Inhibition of ACK1 in mouse BA/F3 cells harboring NRAS-G12D mutant assessed as reduction in AKT phosphorylation at S473 at 1 uM after 2 hrs by Western blot analysis; assay type: cell-based; summary of the method: as §1
Chain of Activated CDC42 kinase 1 (Mus musculus) (O54967 whole entry): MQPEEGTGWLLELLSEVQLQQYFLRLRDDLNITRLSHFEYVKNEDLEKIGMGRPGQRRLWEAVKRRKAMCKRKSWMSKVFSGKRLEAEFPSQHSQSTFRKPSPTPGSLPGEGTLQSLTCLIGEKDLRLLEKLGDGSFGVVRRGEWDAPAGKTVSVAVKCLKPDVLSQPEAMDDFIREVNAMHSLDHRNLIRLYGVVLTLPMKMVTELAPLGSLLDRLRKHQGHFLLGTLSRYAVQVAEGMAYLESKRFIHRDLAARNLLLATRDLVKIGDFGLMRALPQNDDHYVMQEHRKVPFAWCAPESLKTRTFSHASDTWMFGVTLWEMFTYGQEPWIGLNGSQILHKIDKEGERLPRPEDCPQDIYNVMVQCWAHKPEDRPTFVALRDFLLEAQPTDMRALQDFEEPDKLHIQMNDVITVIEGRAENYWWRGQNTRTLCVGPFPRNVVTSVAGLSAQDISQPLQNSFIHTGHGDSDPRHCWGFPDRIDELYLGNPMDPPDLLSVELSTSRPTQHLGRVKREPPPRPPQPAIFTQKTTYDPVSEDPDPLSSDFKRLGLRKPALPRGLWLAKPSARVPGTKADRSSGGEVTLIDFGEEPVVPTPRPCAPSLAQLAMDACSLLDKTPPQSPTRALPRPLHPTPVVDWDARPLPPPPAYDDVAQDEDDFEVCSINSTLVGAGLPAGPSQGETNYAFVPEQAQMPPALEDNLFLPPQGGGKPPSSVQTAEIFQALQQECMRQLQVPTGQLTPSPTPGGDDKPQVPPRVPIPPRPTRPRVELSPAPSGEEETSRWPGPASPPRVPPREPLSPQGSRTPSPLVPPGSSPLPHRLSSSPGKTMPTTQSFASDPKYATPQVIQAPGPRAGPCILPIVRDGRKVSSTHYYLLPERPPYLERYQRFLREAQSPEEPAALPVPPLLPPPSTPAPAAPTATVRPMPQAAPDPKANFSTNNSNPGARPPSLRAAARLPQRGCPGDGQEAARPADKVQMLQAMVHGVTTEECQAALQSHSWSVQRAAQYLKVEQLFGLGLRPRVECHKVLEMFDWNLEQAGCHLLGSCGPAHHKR

CYP2D6 = CYP2D6 (Homo sapiens, UniProt P10635); experiment: Inhibition of CYP2D6 (unknown origin) assessed as activity remaining at 10 uM relative to control; assay type: ADME; settings: read-out: Activity
Chain of CYP2D6 (P10635 whole entry): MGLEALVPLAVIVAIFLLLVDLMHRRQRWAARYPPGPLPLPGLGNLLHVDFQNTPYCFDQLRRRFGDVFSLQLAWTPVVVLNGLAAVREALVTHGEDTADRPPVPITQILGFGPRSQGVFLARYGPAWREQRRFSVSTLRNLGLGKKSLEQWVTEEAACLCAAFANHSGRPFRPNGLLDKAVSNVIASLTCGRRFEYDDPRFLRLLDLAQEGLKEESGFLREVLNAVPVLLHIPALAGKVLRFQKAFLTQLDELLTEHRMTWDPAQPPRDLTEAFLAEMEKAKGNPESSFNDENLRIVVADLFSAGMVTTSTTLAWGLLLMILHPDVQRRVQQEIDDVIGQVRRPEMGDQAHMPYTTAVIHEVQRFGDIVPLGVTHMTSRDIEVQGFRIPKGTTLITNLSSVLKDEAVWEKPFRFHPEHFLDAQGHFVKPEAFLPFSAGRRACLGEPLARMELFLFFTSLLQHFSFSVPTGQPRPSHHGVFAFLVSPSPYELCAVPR

[3] = target: T2, Mitogen-activated protein kinase kinase kinase kinase 2 (Homo sapiens) (UniProt Q12851); experiment: Inhibition of GCK in human OCI-AML3 cells harboring NRAS Q61L mutant assessed as reduction in JNK phosphorylation at T183/Y185 at 1 uM after 2 hrs by Western blot analysis; assay type: cell-based; summary of the method: as §1
T2 sequence (whole entry): T1 sequence (Q12851 whole entry)

OCI-AML-3 = experiment: Inhibition of anchorage-independent cell growth in human OCI-AML3 cells harboring NRAS Q61L mutant assessed as reduction in colony size at 0.1 to 1 uM after 14 days by iodonitrotetrazolium chloride staining-based soft agar assay; assay type: functional
Summary of the method: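 OCI-AML3 cells embedded in 0.7% low-melting agar, incubated 2 weeks with compound at 0.1 or 1 µM; colony number and colony size per well measured by automated image analysis; n = 3 per condition, SD, one-way ANOVA.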

CYP3A4 = CYP3A4 (Homo sapiens, UniProt P08684); experiment: Inhibition of CYP3A4 (unknown origin) assessed as activity remaining at 10 uM relative to control; assay type: ADME; settings: read-out: Activity
Chain of CYP3A4 (P08684 whole entry): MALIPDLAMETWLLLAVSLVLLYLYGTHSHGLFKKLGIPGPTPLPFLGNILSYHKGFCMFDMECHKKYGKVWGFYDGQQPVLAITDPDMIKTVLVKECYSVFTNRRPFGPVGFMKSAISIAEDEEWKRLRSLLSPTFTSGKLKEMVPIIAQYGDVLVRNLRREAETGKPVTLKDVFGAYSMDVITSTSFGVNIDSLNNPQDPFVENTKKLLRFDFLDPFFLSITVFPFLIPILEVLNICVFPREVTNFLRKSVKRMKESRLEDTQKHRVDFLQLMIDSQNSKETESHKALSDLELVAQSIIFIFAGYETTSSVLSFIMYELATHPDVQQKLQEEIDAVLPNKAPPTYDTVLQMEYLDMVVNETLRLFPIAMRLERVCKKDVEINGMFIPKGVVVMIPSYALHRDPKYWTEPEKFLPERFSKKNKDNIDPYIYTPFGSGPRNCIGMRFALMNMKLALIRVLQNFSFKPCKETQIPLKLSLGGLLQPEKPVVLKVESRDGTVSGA

[4] = Metabolic stability in dog liver microsomes assessed as compound remaining at 1 uM after 30 mins; assay type: ADME, Canis lupus familiaris, microsome; settings: read-out: Stability
[5] = Growth inhibition of parental mouse BA/F3 cells after 72 hrs by celltiter-glo assay; assay type: cell-based, BaF3
[6] = Growth inhibition of parental human U937 cells after 72 hrs by celltiter-glo assay; assay type: cell-based, U-937
[7] = target: T3, Mitogen-activated protein kinase kinase kinase kinase 2 (Mus musculus) (UniProt Q61161); experiment: Inhibition of GCK in mouse BA/F3 cells harboring NRAS-G12D mutant assessed as reduction in JNK phosphorylation at T183/Y185 at 1 uM after 2 hrs by Western blot analysis; assay type: cell-based; summary of the method: as §1
T3 sequence (whole entry): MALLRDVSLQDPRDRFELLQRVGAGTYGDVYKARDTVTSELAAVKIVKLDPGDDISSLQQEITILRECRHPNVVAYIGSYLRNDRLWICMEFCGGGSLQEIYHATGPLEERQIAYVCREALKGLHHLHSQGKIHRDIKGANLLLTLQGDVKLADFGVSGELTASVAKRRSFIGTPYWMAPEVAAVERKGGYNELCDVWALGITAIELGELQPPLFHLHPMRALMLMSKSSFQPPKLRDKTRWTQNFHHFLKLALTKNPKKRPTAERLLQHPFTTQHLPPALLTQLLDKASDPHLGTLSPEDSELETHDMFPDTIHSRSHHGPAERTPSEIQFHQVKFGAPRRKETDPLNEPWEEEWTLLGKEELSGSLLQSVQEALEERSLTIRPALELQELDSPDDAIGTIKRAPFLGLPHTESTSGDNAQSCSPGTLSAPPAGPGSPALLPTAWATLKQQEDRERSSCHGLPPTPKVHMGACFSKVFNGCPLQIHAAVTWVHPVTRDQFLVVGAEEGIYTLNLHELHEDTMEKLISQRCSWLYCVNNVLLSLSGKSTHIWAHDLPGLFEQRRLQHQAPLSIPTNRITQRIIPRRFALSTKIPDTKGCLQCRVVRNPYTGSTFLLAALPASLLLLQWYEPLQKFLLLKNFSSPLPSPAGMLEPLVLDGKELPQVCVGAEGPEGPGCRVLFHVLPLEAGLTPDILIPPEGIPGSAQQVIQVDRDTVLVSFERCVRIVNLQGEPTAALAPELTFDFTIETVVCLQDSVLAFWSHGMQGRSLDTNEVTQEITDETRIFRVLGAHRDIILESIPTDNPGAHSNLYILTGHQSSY

[8] = Metabolic stability in human liver microsomes assessed as compound remaining at 1 uM after 30 mins; assay type: ADME, microsome; settings: read-out: Stability
[9] = target: T3, Mitogen-activated protein kinase kinase kinase kinase 2 (Mus musculus); experiment: Inhibition of GCK in mouse BA/F3 cells harboring NRAS-G12D mutant assessed as reduction in p38 phosphorylation at Thr180/Tyr182 at 1 uM after 2 hrs by Western blot analysis; assay type: cell-based; summary of the method: as §1

IC50 [1] [nM] | activity at 10 µM (CYP2C9) [%] | inhibition (Activated CDC42 kinase 1) | reduction in AKT S473 phosphorylation (qualitative) [2] | activity at 10 µM (CYP2D6) [%] | reduction in JNK phosphorylation (qualitative call) [3] | activity at 10 µM (CYP3A4) [%] | remaining at 0.5 h, 1 µM [4] [%] | reduction in JNK phosphorylation (active/inactive call) [7] | remaining at 0.5 h, 1 µM [8] [%] | reduction in p38 phosphorylation (qualitative call) [9] | Structure (SMILES) | GI50 (Mus musculus) [nM] | growth inhibition (GI) (OCI-AML-3) | GI50 at 72 h [5] [nM] | GI50 at 72 h [6] [nM]
2 | 55.1 | Active | Active | 4.9 | Active | 21.6 | 43.1 | Active | 57.5 | Active | Cc1ccc(Nc2ncc3c(n2)N(C)C(=O)N(c2cc(NC(=O)c4ccc(CN5CCC(N(C)C)C5)c(C(F)(F)F)c4)ccc2C)C3)cn1 (stereo not drawn) | 23 | Active | 636 | 1970
2 | 29 | Active | Active | 32.8 | Active | 94.2 | 23.3 | Active | 24.6 | Active | CCN1CCN(C(=O)c2ccc(Nc3ncc4c(n3)N(C)C(=O)N(c3cc(NC(=O)c5cccc(C(F)(F)F)c5)ccc3C)C4)cn2)CC1 | 107 |  | 728 | 6480
1 | 15.6 |  |  | 83.1 |  | 88.5 | 38 |  | 47.3 |  | CC(=O)N1CCN(c2ccc(Nc3ncc4c(n3)N(C)C(=O)N(c3cc(NC(=O)c5cccc(C(F)(F)F)c5)ccc3C)C4)cn2)CC1 | 59 | Active | 402 | 2480
5 | 38.3 | Active | Active | 72 | Active | > 100 | 69.9 | Active | 69.2 | Active | Cc1cc(Nc2ncc3c(n2)N(C)C(=O)N(c2cc(NC(=O)c4cccc(C(F)(F)F)c4)ccc2C)C3)n(C)n1 | 129 |  | 2060 | 2460

Structure (SMILES) | IC50 [1] [nM] | activity at 10 µM (CYP2C9) [%] | inhibition (Activated CDC42 kinase 1) | reduction in AKT S473 phosphorylation (qualitative) [2] | activity at 10 µM (CYP2D6) [%] | reduction in JNK phosphorylation (qualitative call) [3] | activity at 10 µM (CYP3A4) [%] | remaining at 0.5 h, 1 µM [4] [%] | reduction in JNK phosphorylation (active/inactive call) [7] | remaining at 0.5 h, 1 µM [8] [%] | reduction in p38 phosphorylation (qualitative call) [9] | GI50 (Mus musculus) [nM] | growth inhibition (GI) (OCI-AML-3) | GI50 at 72 h [5] [nM] | GI50 at 72 h [6] [nM]
Cc1ccc(NC(=O)c2cccc(C(F)(F)F)c2)cc1N1Cc2cnc(N)nc2N(C)C1=O | 28 | 68.1 | Active | Active | 82.2 | Active | > 100 | 67.9 | Active | 84.4 | Active | 223 | Active | 2110 | 4970
